Experiment [1] deals with Staphylococcus aureus. Kind of experiment: Induction of Staphylococcus aureus DNA topoisomerase 4-mediated negatively supercoiled Escherichia coli pBR322 DNA cleavage at 50 uM after 10 mins by gel electrophoresis. A digest of the protocol: (§1)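 Negatively supercoiled pBR322 (300 ng) incubated with titrated topoisomerase (tetramer amounts) in 50 mM Tris-HCl pH 8, 10 mM MgCl2, 10 mM DTT, 50 μg/ml BSA, 1 mM ATP, 5 μg/ml tRNA, 10 min at 37°C, with or without 50 μM norfloxacin. Trapped by 1% SDS, then EDTA/proteinase K, extracted, and run on 1.2% agarose with ethidium bromide; activity is linear DNA per enzyme amount.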

Experiment [2] deals with T1, DNA gyrase (Staphylococcus aureus) (UniProt P0A0K8+P20831). Description: Induction of Staphylococcus aureus DNA gyrase-mediated negatively supercoiled Escherichia coli pBR322 DNA cleavage at 50 uM after 10 mins by gel electrophoresis. The format is protein-complex assay. Put shortly: as §1
T1 sequence (P0A0K8 2-644 limits assumed): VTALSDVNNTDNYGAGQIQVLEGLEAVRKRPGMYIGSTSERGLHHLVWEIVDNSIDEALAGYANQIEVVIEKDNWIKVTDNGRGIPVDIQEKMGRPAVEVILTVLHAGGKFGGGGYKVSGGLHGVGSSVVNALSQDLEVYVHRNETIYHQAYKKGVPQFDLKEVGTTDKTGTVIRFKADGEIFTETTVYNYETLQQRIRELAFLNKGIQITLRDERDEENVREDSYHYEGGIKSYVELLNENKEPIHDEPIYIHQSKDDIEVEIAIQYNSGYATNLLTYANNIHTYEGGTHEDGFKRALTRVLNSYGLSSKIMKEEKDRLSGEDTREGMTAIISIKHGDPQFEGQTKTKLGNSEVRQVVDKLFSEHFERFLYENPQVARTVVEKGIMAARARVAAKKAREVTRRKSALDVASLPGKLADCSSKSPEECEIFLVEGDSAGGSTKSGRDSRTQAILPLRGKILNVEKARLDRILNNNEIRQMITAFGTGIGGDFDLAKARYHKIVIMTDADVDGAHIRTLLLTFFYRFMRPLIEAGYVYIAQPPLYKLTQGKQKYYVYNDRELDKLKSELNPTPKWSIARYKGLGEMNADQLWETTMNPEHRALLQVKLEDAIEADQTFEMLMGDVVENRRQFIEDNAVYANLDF
T1 sequence (P20831 whole entry partner): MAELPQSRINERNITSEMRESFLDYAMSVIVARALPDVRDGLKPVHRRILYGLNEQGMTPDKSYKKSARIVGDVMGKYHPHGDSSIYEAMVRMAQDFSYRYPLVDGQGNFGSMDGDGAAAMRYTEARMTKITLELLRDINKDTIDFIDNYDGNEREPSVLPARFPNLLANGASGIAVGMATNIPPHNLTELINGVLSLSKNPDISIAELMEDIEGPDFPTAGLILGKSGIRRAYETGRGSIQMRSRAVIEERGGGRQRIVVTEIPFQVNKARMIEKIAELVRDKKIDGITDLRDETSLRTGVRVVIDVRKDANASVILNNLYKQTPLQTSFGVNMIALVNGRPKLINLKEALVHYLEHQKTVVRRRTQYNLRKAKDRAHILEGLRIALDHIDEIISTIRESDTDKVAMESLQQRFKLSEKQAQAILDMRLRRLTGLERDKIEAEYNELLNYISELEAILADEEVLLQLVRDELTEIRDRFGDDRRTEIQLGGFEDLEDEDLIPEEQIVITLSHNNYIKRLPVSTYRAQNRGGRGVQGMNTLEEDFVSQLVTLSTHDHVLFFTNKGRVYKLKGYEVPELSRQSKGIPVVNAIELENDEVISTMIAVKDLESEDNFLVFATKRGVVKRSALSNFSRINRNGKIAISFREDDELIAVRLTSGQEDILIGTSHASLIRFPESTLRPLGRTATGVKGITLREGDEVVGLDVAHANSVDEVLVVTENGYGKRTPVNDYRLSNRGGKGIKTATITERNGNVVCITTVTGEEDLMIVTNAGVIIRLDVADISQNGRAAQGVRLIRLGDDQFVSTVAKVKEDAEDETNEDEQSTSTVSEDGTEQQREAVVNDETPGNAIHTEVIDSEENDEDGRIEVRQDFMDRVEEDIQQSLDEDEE
Experiment [3] addresses T1, DNA gyrase (Staphylococcus aureus). Kind of experiment: Induction of Staphylococcus aureus DNA gyrase-mediated Escherichia coli pBR322 DNA cleavage assessed as ratio of drug-induced DNA cleavage to spontaneous DNA cleavage at 50 uM after 10 mins by gel electrophoresis. The class given is protein-complex assay. Put shortly:
(§2)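 Quinolone sensitivity is the ratio of specific cleavage activity with 50 μM norfloxacin to the activity without it. Both come from the same pBR322 cleavage reaction: 37°C for 10 min with 1 mM ATP, then SDS/proteinase K trapping, with linear DNA resolved on ethidium-stained 1.2% agarose gels.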

Experiment [4] deals with Escherichia coli. Description: Induction of Escherichia coli DNA gyrase-mediated negatively supercoiled Escherichia coli pBR322 DNA cleavage at 50 uM after 10 mins by gel electrophoresis. Put shortly:
as §1

Experiment [5] deals with T2, DNA topoisomerase 4 subunit A (Escherichia coli K-12), P0AFI2 [S80L].
T2 sequence (whole entry): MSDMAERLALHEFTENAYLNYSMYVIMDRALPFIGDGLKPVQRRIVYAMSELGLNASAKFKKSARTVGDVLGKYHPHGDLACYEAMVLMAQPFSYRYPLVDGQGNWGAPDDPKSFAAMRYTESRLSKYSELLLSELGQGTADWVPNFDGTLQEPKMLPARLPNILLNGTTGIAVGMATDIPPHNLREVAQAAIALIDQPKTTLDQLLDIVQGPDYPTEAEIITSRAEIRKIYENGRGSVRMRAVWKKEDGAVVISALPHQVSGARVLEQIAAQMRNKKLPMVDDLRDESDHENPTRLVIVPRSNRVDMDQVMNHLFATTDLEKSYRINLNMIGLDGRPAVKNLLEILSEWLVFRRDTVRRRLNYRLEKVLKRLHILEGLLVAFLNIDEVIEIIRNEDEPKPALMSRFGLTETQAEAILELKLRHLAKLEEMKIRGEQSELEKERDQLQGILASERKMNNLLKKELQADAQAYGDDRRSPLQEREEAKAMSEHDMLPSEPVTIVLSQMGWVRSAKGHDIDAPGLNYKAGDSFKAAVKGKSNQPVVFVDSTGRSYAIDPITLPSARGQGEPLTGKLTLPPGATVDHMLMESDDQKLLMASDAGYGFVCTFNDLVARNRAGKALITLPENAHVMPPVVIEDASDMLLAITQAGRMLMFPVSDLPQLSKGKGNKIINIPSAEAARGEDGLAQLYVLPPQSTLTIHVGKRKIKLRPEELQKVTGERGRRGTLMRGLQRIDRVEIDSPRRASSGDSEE
Kind of experiment: Induction of Staphylococcus aureus DNA topoisomerase 4 ParC S80L mutant-mediated Escherichia coli pBR322 DNA cleavage assessed as ratio of drug-induced DNA cleavage to spontaneous DNA cleavage at 50 uM after 10 mins by gel electrophoresis.

Experiment [6] has as its system Escherichia coli. Kind of experiment: Induction of Escherichia coli DNA gyrase-mediated Escherichia coli pBR322 DNA cleavage assessed as ratio of drug-induced DNA cleavage to spontaneous DNA cleavage at 50 uM after 10 mins by gel electrophoresis. Put shortly: as §2
Experiment [7] relates to Escherichia coli. Kind of experiment: Induction of Escherichia coli DNA topoisomerase 4-mediated negatively supercoiled Escherichia coli pBR322 DNA cleavage at 50 uM after 10 mins by gel electrophoresis. A digest of the protocol:
as §1

In experiment [8] the test system is Escherichia coli. Kind of experiment: (§3) Induction of Escherichia coli DNA topoisomerase 4-mediated negatively supercoiled Escherichia coli pBR322 DNA cleavage assessed as amount of linear DNA generated per unit amount of enzyme at 50 uM after 10 mins by gel electrophoresis. A digest of the protocol: as §1
Experiment [9] relates to T2, DNA topoisomerase 4 subunit A (Escherichia coli K-12), P0AFI2 [S80L]. The experiment is described as §3. A digest of the protocol:
as §1

The target in experiment [10] is DNA gyrase (Escherichia coli) (UniProt P0AES6+P0AES4). Kind of experiment: Induction of Escherichia coli DNA gyrase-mediated negatively supercoiled Escherichia coli pBR322 DNA cleavage assessed as amount of linear DNA generated per unit amount of enzyme at 50 uM after 10 mins by gel electrophoresis. The format is protein-complex assay. A digest of the protocol:
as §1

For experiment [11], the system named is Staphylococcus aureus. Kind of experiment: Induction of Staphylococcus aureus DNA topoisomerase 4-mediated Escherichia coli pBR322 DNA cleavage assessed as ratio of drug-induced DNA cleavage to spontaneous DNA cleavage at 50 uM after 10 mins by gel electrophoresis. A digest of the protocol:
as §2

Experiment [12] has as its system Staphylococcus aureus. Kind of experiment: Induction of Staphylococcus aureus DNA topoisomerase 4-mediated negatively supercoiled Escherichia coli pBR322 DNA cleavage assessed as amount of linear DNA generated per unit amount of enzyme at 50 uM after 10 mins by gel electrophoresis. A digest of the protocol: as §1
The test system of experiment [13] is Staphylococcus aureus. Description: Sensitivity ratio for induction of Staphylococcus aureus DNA topoisomerase 4 over DNA gyrase-mediated negatively supercoiled Escherichia coli pBR322 DNA cleavage.
Experiment [14] relates to Escherichia coli. Kind of experiment: Induction of Escherichia coli DNA topoisomerase 4-mediated Escherichia coli pBR322 DNA cleavage assessed as ratio of drug-induced DNA cleavage to spontaneous DNA cleavage at 50 uM after 10 mins by gel electrophoresis. A digest of the protocol: as §2
The test system of experiment [15] is Escherichia coli. Kind of experiment: Sensitivity ratio for induction of Escherichia coli DNA topoisomerase 4 over DNA gyrase-mediated negatively supercoiled Escherichia coli pBR322 DNA cleavage.
In experiment [16] the test system is Escherichia coli. Description: Induction of Escherichia coli DNA topoisomerase 4 ParC […] mutant-mediated negatively supercoiled Escherichia coli pBR322 DNA cleavage assessed as amount of linear DNA generated per unit amount of enzyme at 50 uM after 10 mins by gel electrophoresis. A digest of the protocol:
as §1

Activity calls are given as the source filed them. The rule behind the calls is not given here.

Take `CCn1cc(C(=O)O)c(=O)c2cc(F)c(N3CCNCC3)cc21`: the result (in the experiment on Staphylococcus aureus [1]; in experiment [2]; in the experiment on Escherichia coli [4]; in the experiment with Escherichia coli [7]) was Active. The Ratio in experiment [3] stood at 10; in [5], 1.96; in the experiment with Escherichia coli [6], 68.4; in the experiment on Staphylococcus aureus [11], 24.7; in the experiment on Staphylococcus aureus [13], 2.5; in the experiment with Escherichia coli [14], 3.79. The Ratio in the experiment with Escherichia coli [15] was 18. In addition, the Activity with Escherichia coli [8] was found to be 0.53 ng; in experiment [9], 0.49 ng; in [10], 0.39 ng; in the experiment on Staphylococcus aureus [12], 0.42 ng; in the experiment on Escherichia coli [16], 0.17 ng.

For the origin of these results see ChEMBL document CHEMBL1154411, “Determination of the primary target of a quinolone drug and the effect of quinolone resistance-conferring mutations by measuring quinolone sensitivity based on its mode of action” (Antimicrob Agents Chemother, 2007).
